Assay [1] is filed under the species Cavia porcellus. The experiment in a line: Agonist activity expressed as percent inhibition of contraction of electrically stimulated guinea pig ileal longitudinal muscle at a concentration of 1 uM. Type of assay: functional, Muscle tissue. In a few lines: (§1)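 Electrically stimulated GPI longitudinal muscle or MVD preparations. Ligands that were not full agonists were tested at 1 µM. Inhibition of contraction was expressed as a percentage of the maximal response. Three or more replicate determinations were run per compound.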

The next assay deals with Mu-type opioid receptor (Mus musculus, UniProt P42866). The experiment in a line: Inhibition of [3H]DAMGO binding to Opioid receptor mu 1 from mouse brain membranes. In a few lines: (§2)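 Competition binding of test ligands against tritiated radioligands on mouse brain membranes; the μ site used [3H]DAMGO. IC50 was converted to Ki by the Cheng-Prusoff equation using radioligand concentration and KD. Values are arithmetic means of at least 3 determinations, ±SEM.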
Mu-type opioid receptor, sequence (P42866 whole entry): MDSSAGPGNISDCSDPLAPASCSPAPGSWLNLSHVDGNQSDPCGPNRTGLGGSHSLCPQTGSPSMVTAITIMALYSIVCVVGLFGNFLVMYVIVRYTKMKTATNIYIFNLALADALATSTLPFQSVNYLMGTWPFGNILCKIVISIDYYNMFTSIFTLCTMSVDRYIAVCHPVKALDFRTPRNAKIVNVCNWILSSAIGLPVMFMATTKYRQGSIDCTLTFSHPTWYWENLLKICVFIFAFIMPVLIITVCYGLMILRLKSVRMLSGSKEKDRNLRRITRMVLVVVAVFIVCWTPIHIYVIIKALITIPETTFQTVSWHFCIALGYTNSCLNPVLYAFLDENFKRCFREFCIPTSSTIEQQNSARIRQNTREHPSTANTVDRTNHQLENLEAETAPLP

Assay [2] has as its target Delta-type opioid receptor (Mus musculus, UniProt P32300). Description: Inhibition of [3H]-NTI binding to Opioid receptor delta 1 from mouse brain membranes. In a few lines: as §2
For assay [3], the species on record is Mus musculus. The experiment in a line: Agonist activity expressed as percent inhibition of contraction of electrically stimulated mouse vas deferens at a concentration of 1 uM. Type of assay: functional. In a few lines:
as §1

Assay [4] deals with Kappa-type opioid receptor (Mus musculus, UniProt P33534). Description: Inhibition of [3H]U-69593 binding to Opioid receptor kappa 1 from mouse brain membranes. Summed up: as §2
Kappa-type opioid receptor, sequence (P33534 whole entry): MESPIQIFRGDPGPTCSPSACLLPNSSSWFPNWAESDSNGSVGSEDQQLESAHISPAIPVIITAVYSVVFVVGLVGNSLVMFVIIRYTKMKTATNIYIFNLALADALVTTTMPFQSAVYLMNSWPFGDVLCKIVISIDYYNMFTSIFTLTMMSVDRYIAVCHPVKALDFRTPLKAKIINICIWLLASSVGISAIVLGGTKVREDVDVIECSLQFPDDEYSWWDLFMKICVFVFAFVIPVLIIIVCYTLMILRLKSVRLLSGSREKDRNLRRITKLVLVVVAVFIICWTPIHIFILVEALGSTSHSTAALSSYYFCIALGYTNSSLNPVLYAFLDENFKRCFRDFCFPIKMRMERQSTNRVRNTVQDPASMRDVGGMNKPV
The species named for assay [5] is Cavia porcellus. Description: Agonist activity expressed as inhibitory concentration against contraction of electrically stimulated guinea pig ileum. Type of assay: functional. In a few lines:
(§3)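 Electrically stimulated smooth muscle: longitudinal muscle of guinea pig ileum (GPI) and mouse vas deferens (MVD). Inhibition of contraction was measured for ligands acting as full agonists, and potency was given as IC50 (nM). Three or more replicate determinations were run per compound.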

Assay [6] is filed under the species Mus musculus. Description: Agonist activity expressed as inhibitory concentration against contraction of electrically stimulated mouse vas deferens. The class given is functional. Summed up: as §3

Eight compounds from ChEMBL document CHEMBL1130152, “7-spirobenzocyclohexyl derivatives of naltrexone, oxymorphone, and hydromorphone as selective opioid receptor ligands” (J Med Chem, 1997) can be followed below.

The term Ki denotes a dissociation constant, usually derived from enzyme kinetics or from competition with a known ligand. What is called IC50 is the concentration that gives 50% inhibition. Read a low IC50 as inhibition by little substance.

Delta-type opioid receptor, sequence (P32300 whole entry): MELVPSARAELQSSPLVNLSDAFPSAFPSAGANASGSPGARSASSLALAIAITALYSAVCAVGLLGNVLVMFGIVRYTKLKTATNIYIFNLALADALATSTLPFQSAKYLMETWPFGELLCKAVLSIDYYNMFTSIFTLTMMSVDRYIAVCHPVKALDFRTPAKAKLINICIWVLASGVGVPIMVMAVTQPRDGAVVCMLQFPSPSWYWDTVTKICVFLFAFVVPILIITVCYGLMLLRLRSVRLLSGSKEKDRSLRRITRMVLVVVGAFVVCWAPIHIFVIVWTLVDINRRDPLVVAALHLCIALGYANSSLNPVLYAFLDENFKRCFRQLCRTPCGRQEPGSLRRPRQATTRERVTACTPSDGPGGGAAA

For the compound `O=C1[C@@H]2Oc3c(O)ccc4c3C23CCN(CC2CC2)C(C4)[C@]3(O)C[C@]12CCc1ccccc1C2` (stereo not given in full), the figures for the Max response in the assay filed under Cavia porcellus [1] and in the assay listed under Mus musculus [3] were 2% and 4%, respectively. Moreover, the Ki is 0.38 nM on Mu-type opioid receptor, 0.0019 nM in assay [2] and above 1000 nM in assay [4].
As to `CN1CCC23c4c5ccc(O)c4O[C@H]2C(=O)[C@@]2(CCc4ccccc4C2)C[C@H]3C1C5` (stereo not given in full), the Ki at Mu-type opioid receptor amounted to 2.8 nM; in assay [2], 8.3 nM; in assay [4], 88 nM. This compound also displayed a Max response in the assay filed under Mus musculus [3] of 42%. Further, the IC50 in the assay filed under Cavia porcellus [5] stood at 130 nM.
For `CN1CCC23c4c5ccc(O)c4O[C@H]2C(=O)[C@@]2(CCc4ccccc4C2)C[C@@]3(O)C1C5` (stereo not given in full), the results for the inhibition constant Ki (at Mu-type opioid receptor; in assay [2]; in assay [4]) were 18 nM, 4.6 nM and above 1000 nM, respectively. Moreover, the IC50 in the assay filed under Mus musculus [6] stood at 24 nM; in the assay listed under Cavia porcellus [5], 183 nM.
Take `O=C1[C@@H]2Oc3c(O)ccc4c3C23CCN(CC2CC2)C(C4)[C@]3(O)C[C@@]12CCc1ccccc1C2` (stereo not given in full): the Max response in the assay filed under Cavia porcellus [1] was 16%; in the assay listed under Mus musculus [3], 3%. Besides, the Ki on Mu-type opioid receptor worked out at 0.72 nM; in assay [2], 0.0041 nM; in assay [4], 147 nM.
`CN1CCC23c4c5ccc(O)c4O[C@H]2C(=O)[C@]2(CCc4ccccc4C2)C[C@H]3C1C5` (stereo not given in full): the Ki at Mu-type opioid receptor was 119 nM; in assay [2], 182 nM; in assay [4], above 1000 nM. Also, the Max response in the assay listed under Mus musculus [3] was determined as 17%. Moreover, the IC50 in the assay filed under Cavia porcellus [5] was found to be 107 nM.
For the compound `CN1CCC23c4c5ccc(O)c4O[C@H]2C(=O)[C@]2(CCc4ccccc4C2)C[C@@]3(O)C1C5` (stereo not given in full), the Ki on Mu-type opioid receptor is 28 nM; in assay [2], 9.3 nM; in assay [4] it was above 3000 nM. Further, the IC50 came out at 28 nM in the assay listed under Mus musculus [6] and 629 nM in the assay filed under Cavia porcellus [5].
`O=C1[C@@H]2Oc3c(O)ccc4c3[C@@]23CCN(CC2CC2)[C@H](C4)[C@]3(O)CC12Cc1ccccc1C2`: the Max response in the assay filed under Cavia porcellus [1] is listed as 16%; in the assay listed under Mus musculus [3], 8%. The Ki at Mu-type opioid receptor was 1.5 nM; in assay [2] it was 0.25 nM; in assay [4], above 3000 nM.
Compound `CN1CC[C@]23c4c5ccc(O)c4O[C@H]2C(=O)C2(Cc4ccccc4C2)C[C@@]3(O)[C@H]1C5` [SPIROINDANYLOXYMORPHONE] showed a Max response in the assay filed under Cavia porcellus [1] of 55%. For the same compound, the results for the Ki (on Mu-type opioid receptor; in assay [2]; in assay [4]) were 14 nM, 2.8 nM and above 3000 nM, respectively. In the assay listed under Mus musculus [6], this compound had an IC50 of 22 nM.
